Compound activity (PubChem BioAssay)
Hits are enriched below; roughly 2.9% of the tested compounds scored in any of these assays.
RanGTP-Imp inh: inhibitors of RanGTP-importin-beta interaction, primary screen, biochemical, FRET, CFP-Ran, YFP-importin-beta, homogeneous; cell-free CFP-Ran/YFP-importin-beta FRET ratio; 1.1% of 300,000 active; inhibition, % (concentration not given with the values);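 active = more than half of the replicate wells show a fall in the fluorescence ratio signal beyond about 16%, limit read from the data, passing the limit was not always enough; inconclusive = exactly half of the replicate wells pass the set limit; inactive = fewer than half of replicates pass the limit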;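 also: 0% = DMSO wells and 100% = Ran loaded with GDP instead of GTP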
Runt-CBFb FRET: blocks binding of human RUNX1 Runt domain to CBFb; Q01196+Q13951; Cerulean-Runt/Venus-CBFb FRET ratio 530/480, 1 h; inhibition, % at 20 µM; 0.46% of 220,000 active; AID 1496;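 active = inhibition over about 50% at 20 µM in the single-dose screen, limit read from the data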;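 also: 0% = DMSO wells and 100% = excess unlabeled CBFb competitor control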
Target sequence (Q01196 whole entry, looked up, the tested form may be a part): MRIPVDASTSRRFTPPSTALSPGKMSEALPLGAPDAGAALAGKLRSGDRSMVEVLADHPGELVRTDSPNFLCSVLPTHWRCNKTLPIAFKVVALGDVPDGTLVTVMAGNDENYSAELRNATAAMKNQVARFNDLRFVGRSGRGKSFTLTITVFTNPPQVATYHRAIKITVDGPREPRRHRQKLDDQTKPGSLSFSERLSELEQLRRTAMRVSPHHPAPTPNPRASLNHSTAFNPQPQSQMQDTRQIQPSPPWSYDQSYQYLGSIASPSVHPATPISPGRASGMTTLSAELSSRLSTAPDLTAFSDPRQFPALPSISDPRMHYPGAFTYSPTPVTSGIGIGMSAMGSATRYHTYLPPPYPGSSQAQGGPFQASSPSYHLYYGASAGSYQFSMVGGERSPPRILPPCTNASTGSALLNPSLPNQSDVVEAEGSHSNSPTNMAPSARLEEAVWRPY
Target sequence (Q13951 whole entry, looked up, the tested form may be a part): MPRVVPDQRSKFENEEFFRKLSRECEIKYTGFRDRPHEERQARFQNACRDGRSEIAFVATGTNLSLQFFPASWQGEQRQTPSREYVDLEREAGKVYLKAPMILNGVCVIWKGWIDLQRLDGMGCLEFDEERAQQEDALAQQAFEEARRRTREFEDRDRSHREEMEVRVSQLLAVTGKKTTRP
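Doses: 20 µM compound in 1% DMSO | Material: Cerulean-labeled Runt domain protein | Amount: Each fluorescent fusion protein 100 nM | Schedule: Two 1 h room-temperature incubations shielded from light | Measured by: FRET fluorescence | Evaluation: Loss of energy transfer signal | Controls: Unlabeled CBFb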
Runt-SMMHC FRET: inhibitors of human RUNX1 Runt domain binding to CBFb-SMMHC | Q01196+Q13951 | Cerulean-Runt/Venus-CBFb-SMMHC FRET ratio 530/480, 1 h | inhibition, % at 20 µM | 0.74% of 220,000 active | AID 1434;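 active = mean inhibition across duplicate retests at 20 µM reaching about 50%, limit read from the data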;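 also: 0% = DMSO wells and 100% = wells with excess untagged CBFb-SMMHC; inhibitors lower the FRET ratio by blocking Runt binding to CBFb-SMMHC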
PfM18AAP inh-1: blocks P. falciparum M18 aspartyl aminopeptidase | recombinant PfM18AAP, H-Glu-NHMec fluorogenic cleavage | inhibition, % at 7.35 µM | 1.2% of 290,000 active;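 active = inhibition above the campaign mean inhibition over all tested compounds plus 3 SD, cut at about 28% in these data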;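 also: 0% = plate median of test compound wells and 100% = 2 mM ZnCl2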
Hck-Nef inh: human Hck-Nef kinase inhibition. P08631. Recombinant Hck-YEEI plus Nef, Z-Lyte FRET kinase assay. inhibition, % at 20 µM. 0.68% of 220,000 active;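 active = Hck-Nef kinase inhibition above about 50%, limit read from the data; inactive = inhibition below that limit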;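 also: 0% = DMSO with Hck plus Nef and 100% = Hck alone without Nef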
RBBP9 inh: inhibitors of human serine hydrolase RBBP9 | O75884 | recombinant RBBP9, FP-Rh probe fluorescence polarization | inhibition, % at 7.94 µM | 0.2% of 220,000 active;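 active = inhibition above the campaign mean of all tested compounds plus 3 SD, cut at about 14% in these data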;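 also: plate controls were DMSO wells with RBBP9 for no effect and wells lacking RBBP9 protein for full effect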
Target sequence (O75884 whole entry, looked up): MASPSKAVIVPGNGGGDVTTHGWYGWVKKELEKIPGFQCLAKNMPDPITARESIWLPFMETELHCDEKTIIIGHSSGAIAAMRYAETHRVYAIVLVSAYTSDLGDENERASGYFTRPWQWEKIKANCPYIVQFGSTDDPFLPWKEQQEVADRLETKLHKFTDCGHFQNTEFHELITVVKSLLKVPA
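Material: RBBP9 protein. Amount: RBBP9 at 2.5 µM in dispensed solution, before mixing. Schedule: 30 min then 45 min, 25 °C. Medium: Tris buffer pH 8.0, NaCl, Pluronic. Measured by: fluorescence polarization. Measure: percent inhibition from mP, scaled between DMSO and no-protein wells. Replication: one well per compound.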
Runt-CBFb TRFRET: disrupts human RUNX1 Runt domain binding to CBFb | inhibition, % at 20 µM | TR-FRET RUNX1 Runt domain-CBFb binding | 20% of 480 active | shares compounds with Runt-CBFb FRET | AID 1502; in the data active = inhibition above about 40%
PfM18AAP inh-2: confirmation of Plasmodium falciparum M18 aspartyl aminopeptidase inhibitors | recombinant PfM18AAP, H-Glu-NHMec fluorogenic cleavage | shares compounds with PfM18AAP inh-1 | 28% of 2,400 active | inhibition, % at 7.35 µM;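 active = mean inhibition over replicate wells above the hit cutoff set for the earlier primary screen, cut at about 29% in these data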;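 also: 0% = median of test compound wells and 100% = 2 mM ZnCl2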
CTSL1 counter: counter-screen for PFM18AAP inhibitors: confirmation of human cathepsin L inhibitors; inhibition, % at 5.96 µM; shares compounds with PfM18AAP inh-1; purified cathepsin L1, Z-Leu-Arg-MCA fluorescence; 2,400 tested, under 10 active;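 active = average inhibition across replicates above the hit cutoff set in the earlier primary screen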;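 also: 0% = median of test compound wells and 100% = Z-Phe-Ala-diazomethylketone 1 µM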
YIC FRET counter: counter-screen YIC FRET for RanGTP-importin-beta inhibitors. shares compounds with RanGTP-Imp inh. Purified YIC probe, intramolecular FRET ratio YFP/CFP. IC50, µM. 40% of 1,000 active;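 active = fitted half-maximal inhibitory concentration no more than tenfold above the top dose tested; inconclusive = flat fit with 30 to 70% activity, or poor fit; inactive = half-maximal concentration beyond tenfold above the top dose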
Hck Nef conf: confirmation of Hck-Nef kinase inhibitors; calls only at 10 µM; shares compounds with Hck-Nef inh; Recombinant Hck-YEEI:Nef, Z-Lyte FRET kinase assay; AID 463188; 28% of 1,300 active;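 active = average inhibition of at least 50%, with Z-scores no higher than 3 in both the phospho-tyrosine peptide and fluorescence counterscreens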
Numbers without * were called inactive; i = inactive; ? = inconclusive; . = not tested or not shown; + = active, no number.

SMILES | RanGTP-Imp inh | Runt-CBFb FRET | Runt-SMMHC FRET | PfM18AAP inh-1 | Hck-Nef inh | RBBP9 inh | Runt-CBFb TRFRET | YIC FRET counter | others
COc1ccccc1NS(=O)(=O)c1cc(NC(=O)c2sccc2C)ccc1N1CCCC1 | 0.4 | 51.3* | 23.0 | 56.0* | 1.0 | -16.8 | -119.9 | . | PfM18AAP inh-2=7.8;CTSL1 counter=-2.2
CCOC(=O)C1(Cc2cccc(OC)c2)CCCN(Cc2cc(OC)c(O)c(OC)c2)C1 (stereo unspecified) | 0.1 | . | . | 7.4 | . | . | . | .
Cc1c(O)ccc2c3c(c(=O)oc12)CCC(C)C3 (stereo unspecified) | 37.2* | 66.1* | 118.0* | 2.1 | 28.1 | -2.9 | 19.7 | 14*
COc1ccc(C2CC(=O)N3CN(c4ccc(C)c(Cl)c4)CSC3=C2C#N)cc1OC (stereo unspecified) | -1.1 | 59.0* | 100.4* | 34.6* | 0.1 | -3.7 | -24.0 | . | PfM18AAP inh-2=-3.6;CTSL1 counter=-1.7
COc1ccc2cc(-c3nc4ccccc4n3C)c(=O)oc2c1 | 43.6* | 59.5* | 127.1* | 1.2 | 1.5 | -6.2 | 24.3 | 11*
CCc1ccc(N2CC(C(=O)NCc3ccc4c(c3)OCO4)CC2=O)cc1 (stereo unspecified) | 2.1 | -2.7 | 2.9 | -2.1 | 1.7 | 4.9 | . | .
COc1ccc(OC)c2c1sc(=NC(=O)C1COc3ccccc3O1)n2C (stereo unspecified) | -3.1 | -3.4 | -6.0 | -4.8 | 17.8 | 2.4 | . | .
CC1CCN(S(=O)(=O)c2ccc(C(=O)OC(C)C(=O)N(C)C3CCCCC3)cc2)CC1 (stereo unspecified) | 6.3 | . | . | . | . | . | . | .
Cc1nc2[nH]c(=O)c3c(n2n1)NC1=C(C(=O)CC(C)(C)C1)C3c1ccc(F)cc1 (stereo unspecified) | 35.1* | 80.5* | 100.4* | 3.9 | 1.3 | -11.5 | -5.7 | 4.07*
Clc1cccc(Nc2c3c(nc4ncnn24)CCC3)c1 | -0.4 | 54.5* | -1.4 | -5.2 | 1.9 | -3.0 | 2.8 | .
COc1ccccc1N1C(=O)C=C(Sc2nc(C)cc(C)n2)C1=O | -2.9 | 59.7* | 68.5* | 35.4* | -172.3 | -8.5 | 36.8 | . | PfM18AAP inh-2=-321.5;CTSL1 counter=-1.5
CCN1CCN(Cc2c(O)c(Cl)cc3c(C)cc(=O)oc23)CC1 | 27.0* | 93.9* | 167.9* | 4.3 | 149.2* | 2.9 | 18.1 | 38.8*
Cc1ccc2nc(N3CCN(C(=O)c4cccs4)CC3)c(C#N)cc2c1 | 18.5* | 56.4* | 123.7* | -0.3 | 3.8 | -8.9 | -29.6 | 16*
Nc1c(C(=O)N2CCOCC2)sc2nc3c(cc12)CCC3 | 0.8 | . | . | 1.1 | 24.6 | -10.7 | . | .
CCOC(=O)c1c(/N=C/c2cc(C)ccc2O)sc2c1CCN(C)C2 | 56.3* | 50.0* | 60.1* | 1.6 | 2.1 | 2.8 | 0.3 | .
COc1c(O)c(O)c2oc(-c3ccccc3)cc(=O)c2c1OC | -2.3 | 57.6* | 52.8* | 33.1* | 66.3* | 1.9 | 64.8* | . | PfM18AAP inh-2=12.1;CTSL1 counter=3.0;Hck Nef conf=+
O=C1Nc2ccccc2S/C1=C/c1cccs1 | -2.1 | -1.5 | -13.8 | -1.5 | 13.7 | -8.3 | . | .
Cc1ccsc1C(=O)NN=C1CCCCCC1 | 0.6 | . | . | -7.0 | . | . | . | .
O=C(O)c1ccc(N/N=C/c2ccc(-c3cccc(Cl)c3)o2)cc1 | 67.6* | 58.5* | 80.3* | -0.1 | 53.3* | -5.7 | 24.9 | . | Hck Nef conf=i
CCN(CC)Cc1c(O)c(Cl)cc2c(C)c(C)c(=O)oc12 | 20.3* | 83.0* | 90.7* | 4.2 | 77.3* | -2.9 | -202.4 | 30*
CCOC(=O)c1sc(Nc2nc3c(OC)cccc3s2)nc1C | 2.1 | 84.1* | 81.7* | 2.2 | 66.6* | -7.4 | 4.7 | . | Hck Nef conf=i
COc1ccc(C(=O)N2CCCC(C(=O)N3CCN(c4ccccc4)CC3)C2)cc1 (stereo unspecified) | 3.0 | 1.1 | 4.2 | -6.4 | 20.4 | 0.6 | . | .
CN(Cc1ccccc1)S(=O)(=O)c1ccc2[nH]c(=O)ccc2c1 | -2.9 | . | . | -3.6 | . | . | . | .
Cc1ccc(C2=Nc3ccccc3SC(c3cccc([N+](=O)[O-])c3)C2)cc1 (stereo unspecified) | -0.9 | 52.3* | -5.7 | 32.6* | 4.4 | -10.2 | 28.3 | . | PfM18AAP inh-2=-51.1;CTSL1 counter=3.1
CCCn1c(=N)c(C(=O)NCc2ccc3c(c2)OCO3)cc2c(=O)n3cccc(C)c3nc21 | 40.2* | 71.0* | 99.3* | 0.0 | 6.4 | -7.2 | -23.6 | 14.6*
SMILES | RanGTP-Imp inh | Runt-CBFb FRET | Runt-SMMHC FRET | PfM18AAP inh-1 | Hck-Nef inh | RBBP9 inh | Runt-CBFb TRFRET | YIC FRET counter | others
O=C(O)c1cc(N2N=C(C(F)(F)F)/C(=C/C=C/c3ccco3)C2=O)ccc1Cl | . | 52.8* | 39.3 | 12.9 | 96.8* | -4.4 | 92.1* | . | Hck Nef conf=+
COc1ccc(C(=O)c2cc3ccc(O)cc3oc2=O)cc1 | 48.0* | 88.0* | 88.2* | 6.8 | 31.0 | -10.9 | 17.4 | 15.2*
CN(C)c1ccc(/C=N\NC(=O)c2cccc3cc[nH]c23)cc1 | 6.4 | -2.0 | -6.9 | -2.9 | -11.0 | -3.3 | . | .
CCCC1C(C#N)=C(N)Oc2cc(C)n(C)c(=O)c21 (stereo unspecified) | 18.0* | 94.9* | 96.9* | 0.7 | 5.0 | -8.6 | 63.0* | >50
O=C1CN(C(=O)c2c(F)cccc2F)C(c2ccc(F)cc2)c2cc(F)ccc2N1 (stereo unspecified) | ? | . | . | -16.5 | . | . | . | .
O=C1NC(=S)S/C1=C1\Sc2ccccc2N1CCCS(=O)(=O)O | 26.6* | 88.1* | 122.7* | 12.4 | 2.3 | -8.1 | 26.6 | 14.9*
CCOC(=O)c1[nH]c2ccccc2c1NC(=S)Nc1ccccc1C | -2.6 | 15.6 | -18.2 | -3.5 | 31.2 | -6.6 | . | .
CCN1C(=S)N[C@@H](CCc2ccccc2)C(C(=O)OC)=C1C | 3.4 | . | . | -3.1 | . | . | . | .
Cc1c(C(=O)Nc2c(C)n(C)n(-c3ccccc3)c2=O)oc2ccc(Cl)cc12 | -1.1 | . | . | 1.1 | . | . | . | .
Cc1ccc(-n2nc(C)c3c(C)c(CCC(=O)NCC4CCCO4)c(=O)n(C)c32)cc1 (stereo unspecified) | 2.4 | . | . | -2.8 | . | . | . | .
COc1ccc(N(C(=O)CCC(=O)Nc2cc(C)on2)C(C(=O)NC2CCCC2)c2ccco2)cc1 (stereo unspecified) | 3.0 | -0.3 | -1.4 | 3.6 | -44.1 | -2.8 | . | .
COc1ccc(C(=O)NCCS(=O)(=O)N(C)C2CCCCC2)cc1 | 5.6 | . | . | . | . | . | . | .
CCSc1cnn(-c2ccccc2)c(=O)c1SCC | -0.9 | -1.1 | 1.2 | -1.6 | -1.4 | -3.5 | . | .
